# From ChEMBL document CHEMBL1124606, “Benzo- and pyrido-1,4-oxazepin-5-ones and -thiones: synthesis and structure-activity relationships of a new series of H1 antihistamines” (1989)
# Test system: Cavia porcellus
# Assay: Histamine induced lethality, at 30-min pretreatment time when 3 mg/kg compound was administered intra peritoneally in guinea pigs
# Assay type: functional
# Details: not given
row,Compound,survival at 3 mg/kg [%]
1,CN(C)CCC1CN(C)C(=S)c2cccnc2S1 (stereo not drawn),0
2,CN(C)CCC1CN(C)C(=S)c2ccc3ccccc3c2O1 (stereo not drawn),33

# Test system: Cavia porcellus
# Assay: Histamine induced lethality, at 60-min pretreatment time when 30 mg/kg compound was administered perorally in guinea pigs
# Assay type: functional
# Details: route oral
row,Compound,survival at 30 mg/kg [%]
1,CN(C)CCC1CN(C)C(=S)c2ccccc2O1 (stereo not drawn),100

# Test system: Felis catus
# Assay: The compound dose required for 50% block of H1 histamine activity, when administarted intra venously in cats
# Assay type: functional
# Details: not given
# In short: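 Cats given test compound iv (0.001-20 mg/kg), with blood pressure recorded continuously. Histamine 0.5 μg/kg iv was given to induce hypotension, before and 5, 10 and 20 min after each dose. The antihistaminic dose was the one inhibiting the histamine response by >50%. Values are mean ± SD over the number of experiments per compound.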
row,Compound,Dose [mg/kg]
1,CN1CC(CCN2CCC2)Oc2ncc(Cl)cc2C1=S (stereo not drawn),0.005
2,CN(C)CCC1CN(C)C(=S)c2cccnc2O1 (stereo not drawn) [ROCASTINE],0.5
3,CN(C)CCC1CN(C)C(=S)c2cc3ccccc3cc2O1 (stereo not drawn),0.5
4,CN1CC(CCN2CCC2)Oc2ncc(Cl)cc2C1=O (stereo not drawn),0.06
5,CN(C)CCC(c1ccc(Br)cc1)c1ccccn1 (stereo not drawn) [BROMPHENIRAMINE],1.3
6,CN(C)CCC1CN(C)C(=S)c2cc(Cl)cnc2O1 (stereo not drawn),0.5
7,CN1CC(CCN2CCC2)Oc2ncccc2C1=O (stereo not drawn),0.6

# Test system: Felis catus
# Assay: The compound dose required to elicit marked cortical slowing and spindling, when administarted intra venously in cats
# Assay type: functional
# Details: not given
# In short: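 Cats given test compound iv (0.001-20 mg/kg), with spontaneous EEG inspected after each dose for cortical slowing, synchrony and spindle-type activity. The sedative dose was the one producing marked slowing and spindling (synchrony). Values are mean ± SD over the number of experiments per compound.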
row,Compound,Dose [mg/kg]
1,CN1CC(CCN2CCC2)Oc2ncc(Cl)cc2C1=S (stereo not drawn),>20
2,CN(C)CCC1CN(C)C(=S)c2cccnc2O1 (stereo not drawn) [ROCASTINE],>20
3,CN(C)CCC1CN(C)C(=S)c2ccccc2O1 (stereo not drawn),>20
4,CN(C)CCC1CN(C)C(=S)c2cc3ccccc3cc2O1 (stereo not drawn),>20
5,CN1CC(CCN2CCC2)Oc2ncc(Cl)cc2C1=O (stereo not drawn),>20
6,CN(C)CCC(c1ccc(Br)cc1)c1ccccn1 (stereo not drawn) [BROMPHENIRAMINE],1.7
7,CN(C)CCC1CN(C)C(=S)c2cc(Cl)cnc2O1 (stereo not drawn),>20
8,CN1CC(CCN2CCC2)Oc2ncccc2C1=O (stereo not drawn),>20

# Test system: Cavia porcellus
# Assay: Histamine induced lethality, at 30-min pretreatment time when 1 mg/kg compound was administered intra peritoneally in guinea pigs
# Assay type: functional
# Details: not given
row,Compound,survival at 1 mg/kg [%]
1,CN(C)CCC1CN(C)C(=S)c2cnccc2O1 (stereo not drawn),0
2,CN(C)CCC1CN(C)C(=O)c2cc3ccccc3nc2O1 (stereo not drawn),0
3,CN(C)CCC1CN(C)C(=O)c2cnccc2O1 (stereo not drawn),33

# Test system: Cavia porcellus
# Assay: Histamine induced lethality, at 30-min pretreatment time when 1 mg/kg compound was administered perorally in guinea pigs
# Assay type: functional
# Details: route oral
row,Compound,survival at 1 mg/kg [%]
1,CN(C)CCC1CN(C)C(=S)c2ccccc2O1 (stereo not drawn),50

# Test system: Cavia porcellus
# Assay: Histamine induced lethality, at 30-min pretreatment time when 0.3 mg/kg compound was administered intra peritoneally in guinea pigs
# Assay type: functional
# Details: not given
row,Compound,survival at 0.3 mg/kg [%]
1,CN(C)CCC1CN(C)C(=S)c2cc3ccccc3cc2O1 (stereo not drawn),100

# Test system: Cavia porcellus
# Assay: Histamine induced lethality, at 30-min pretreatment time when 30 mg/kg compound was administered intra peritoneally in guinea pigs
# Assay type: functional
# Details: not given
row,Compound,survival at 30 mg/kg [%]
1,CN(C)CCC1CN(C)C(=S)c2cccnc2S1 (stereo not drawn),100
2,CN(C)CCC1CN(C)C(=S)c2ccc3ccccc3c2O1 (stereo not drawn),100
3,CN(C)CCC1CN(C)C(=S)c2cnccc2O1 (stereo not drawn),100
4,CN(C)CCC1CN(C)C(=S)c2cc3ccccc3cc2O1 (stereo not drawn),100
5,CN(C)CCC1CN(C)C(=O)c2cnccc2O1 (stereo not drawn),100

# Species: Cavia porcellus
# Assay: Effective dose that protects guinea pigs against histamine induced lethality, at 1 hour pretreatment time
# Assay type: functional
# Details: not given
# In short: (§1)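 Survival at 24 h after challenge was scored as protection. Groups of 5–10 animals per treatment; ED50 was calculated by the Litchfield–Wilcoxon method or by computer probit analysis.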
row,Compound,ED50 [mg/kg]
1,CN1CC(CCN2CCC2)Oc2ncc(Cl)cc2C1=S (stereo not drawn),0.02
2,CN(C)CCC1CN(C)C(=S)c2cccnc2O1 (stereo not drawn) [ROCASTINE],0.12
3,CN1CC(CCN2CCC2)Oc2ncc(Cl)cc2C1=O (stereo not drawn),0.04
4,CN(C)CCC(c1ccc(Br)cc1)c1ccccn1 (stereo not drawn) [BROMPHENIRAMINE],0.08
5,CN(C)CCC1CN(C)C(=S)c2cc(Cl)cnc2O1 (stereo not drawn),0.04
6,CN1CC(CCN2CCC2)Oc2ncccc2C1=O (stereo not drawn),0.13

# Test system: Cavia porcellus
# Assay: Histamine induced lethality, at 60-min pretreatment time when 1 mg/kg compound was administered perorally in guinea pigs
# Assay type: functional
# Details: route oral
row,Compound,survival at 1 mg/kg [%]
1,CN(C)CCC1CN(C)C(=S)c2ccccc2O1 (stereo not drawn),0

# Test system: Cavia porcellus
# Assay: Histamine induced lethality, at 60-min pretreatment time when 3 mg/kg compound was administered perorally in guinea pigs
# Assay type: functional
# Details: route oral
row,Compound,survival at 3 mg/kg [%]
1,CN(C)CCC1CN(C)C(=S)c2ccccc2O1 (stereo not drawn),0

# Species: Cavia porcellus
# Assay: Effective dose that protects guinea pigs against histamine induced lethality at 6 hours pretreatment time
# Assay type: functional
# Details: not given
# In short: as §1
row,Compound,ED50 [mg/kg]
1,CN1CC(CCN2CCC2)Oc2ncc(Cl)cc2C1=S (stereo not drawn),0.02
2,CN(C)CCC1CN(C)C(=S)c2cccnc2O1 (stereo not drawn) [ROCASTINE],6
3,CN1CC(CCN2CCC2)Oc2ncc(Cl)cc2C1=O (stereo not drawn),0.8
4,CN(C)CCC(c1ccc(Br)cc1)c1ccccn1 (stereo not drawn) [BROMPHENIRAMINE],2.5
5,CN(C)CCC1CN(C)C(=S)c2cc(Cl)cnc2O1 (stereo not drawn),0.6
6,CN1CC(CCN2CCC2)Oc2ncccc2C1=O (stereo not drawn),6

# Target: Histamine H1 receptor (Cavia porcellus) (UniProt P31389)
# Sequence (P31389 whole entry): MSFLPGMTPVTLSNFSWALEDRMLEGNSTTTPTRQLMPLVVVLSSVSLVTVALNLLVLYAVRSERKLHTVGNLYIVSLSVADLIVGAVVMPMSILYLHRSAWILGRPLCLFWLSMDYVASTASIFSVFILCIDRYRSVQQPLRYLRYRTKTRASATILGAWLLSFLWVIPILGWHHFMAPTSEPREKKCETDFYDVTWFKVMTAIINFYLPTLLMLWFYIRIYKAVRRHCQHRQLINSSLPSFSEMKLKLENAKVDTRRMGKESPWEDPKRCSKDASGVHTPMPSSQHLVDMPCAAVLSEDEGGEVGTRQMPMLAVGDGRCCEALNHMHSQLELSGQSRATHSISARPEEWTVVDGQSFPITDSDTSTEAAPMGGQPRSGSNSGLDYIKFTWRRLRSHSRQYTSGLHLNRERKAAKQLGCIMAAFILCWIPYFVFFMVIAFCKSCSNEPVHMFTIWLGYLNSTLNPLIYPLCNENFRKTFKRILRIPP
# Assay: Histamine induced lethality, at 30-min pretreatment time of 3 mg/kg i.p. in guinea pigs.
# Assay type: functional, organism-based
# Parameters: dose 3 mg/kg
# Details: at 3 mg/kg
row,Compound,Survival [%]
1,CN(C)CCC1CN(C)C(=S)c2cnccc2O1 (stereo not drawn),100
2,CN(C)CCC1CN(C)C(=O)c2cc3ccccc3nc2O1 (stereo not drawn),100
3,CN(C)CCC1CN(C)C(=S)c2cc3ccccc3cc2O1 (stereo not drawn),67
4,CN(C)CCC1CN(C)C(=O)c2cnccc2O1 (stereo not drawn),67
5,CN(C)CCC1CN(C)C(=O)c2cccnc2S1 (stereo not drawn),0

# Test system: Cavia porcellus
# Assay: Histamine induced lethality, at 60-min pretreatment time when 0.3 mg/kg compound was administered perorally in guinea pigs
# Assay type: functional
# Details: route oral
row,Compound,survival at 0.3 mg/kg [%]
1,CN(C)CCC1CN(C)C(=S)c2cccnc2O1 (stereo not drawn) [ROCASTINE],100
2,CN(C)CCC(c1ccc(Br)cc1)c1ccccn1 (stereo not drawn) [BROMPHENIRAMINE],100
3,CN1CC(CCN2CCC2)Oc2ncccc2C1=O (stereo not drawn),100

# Target: Histamine H1 receptor (Cavia porcellus) (UniProt P31389)
# Assay: Histamine induced lethality, at 60-min pretreatment time of 0.1 mg/kg p.o. in guinea pigs.
# Assay type: functional, organism-based
# Parameters: dose 0.1 mg/kg
# Details: at 0.1 mg/kg
row,Compound,Survival [%]
1,CN1CC(CCN2CCC2)Oc2ncc(Cl)cc2C1=S (stereo not drawn),100
2,CN(C)CCC1CN(C)C(=S)c2cccnc2O1 (stereo not drawn) [ROCASTINE],50
3,CN1CC(CCN2CCC2)Oc2ncc(Cl)cc2C1=O (stereo not drawn),100
4,CN(C)CCC(c1ccc(Br)cc1)c1ccccn1 (stereo not drawn) [BROMPHENIRAMINE],40
5,CN(C)CCC1CN(C)C(=S)c2cc(Cl)cnc2O1 (stereo not drawn),100
6,CN1CC(CCN2CCC2)Oc2ncccc2C1=O (stereo not drawn),67

# Test system: Cavia porcellus
# Assay: Histamine induced lethality, at 30-min pretreatment time when 30 mg/kg compound was administered intra peritoneallyn guinea pigs
# Assay type: functional
# Details: not given
row,Compound,survival at 30 mg/kg [%]
1,CN(C)CCC1CN(C)C(=O)c2cccnc2S1 (stereo not drawn),67

# Test system: Cavia porcellus
# Assay: Histamine induced lethality, at 60-min pretreatment time when 0.1 mg/kg compound was administered perorally in guinea pigs
# Assay type: functional
# Details: route oral
row,Compound,survival at 0.1 mg/kg [%]
1,CN(C)CCC1CN(C)C(=S)c2ccccc2O1 (stereo not drawn),100
